In ChEMBL document CHEMBL2429830, “Antimycobacterial labdane diterpenes from Leucas stelligera” (J Nat Prod, 2013):
≈ marks a conversion by molar mass, not a printed value. Calls of active or inactive are those of the source. The rule behind the calls is not given here.

Assays:
THP-1 [1] = assay: Cytotoxicity against human THP1 cells assessed as growth inhibition after 72 hrs by MTT assay; assay type: functional; conditions: THP-1, 72 h
Method in brief: (§1)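 Viability by MTT (1 h, 37 °C), formazan taken up in 2-propanol 4 h, absorbance 490 nm against cell-free blank. Medium with matching DMSO served as 100% growth.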

MCF7 [2] = assay: Cytotoxicity against human MCF7 cells assessed as growth inhibition at 100 ug/mL after 192 hrs by MTT assay relative to control; assay type: functional; conditions: MCF7, 192 h, read-out: GI
Method in brief: (§2)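 MCF-7 cells at ~10^5 cells/mL, 24 h adherence at 37 °C. MTT read-out: 1 h with MTT at 37 °C, then 2-propanol solubilization for 4 h, OD 490 nm versus cell-free wells. Growth expressed relative to DMSO-only controls (100%).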

MCF7 [3] = assay: Cytotoxicity against human MCF7 cells assessed as growth inhibition after 192 hrs by MTT assay; assay type: functional; conditions: MCF7, 192 h
Method in brief: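 MCF-7 cells at ~10^5 cells/mL, 24 h adherence at 37 °C. […] MTT read-out: 1 h with MTT at 37 °C, then 2-propanol solubilization for 4 h, OD 490 nm versus cell-free wells. Growth expressed relative to DMSO-only controls (100%).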

THP-1 [4] = assay: Cytotoxicity against human THP1 cells assessed as growth inhibition at 100 ug/mL after 72 hrs by MTT assay relative to control; assay type: functional; conditions: THP-1, 72 h, read-out: GI; method in brief: as §1
HepG2 [5] = assay: Cytotoxicity against human HepG2 cells assessed as growth inhibition after 120 hrs by MTT assay; assay type: functional; conditions: HepG2, 120 h
Method in brief: (§3)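 MTT (10 μL of 5 mg/mL) added for 1 h at 37 °C. Formazan dissolved in 2-propanol for 4 h, read at 490 nm against cell-free blank. DMSO-carrier wells taken as 100% growth.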

HepG2 [6] = assay: Cytotoxicity against human HepG2 cells assessed as growth inhibition at 100 ug/mL after 120 hrs by MTT assay relative to control; assay type: functional; conditions: HepG2, 120 h, read-out: GI; method in brief: as §3
[7] = test system: Mycobacterium tuberculosis; assay: Antimycobacterial activity against Mycobacterium tuberculosis H37Ra assessed as inhibition of cell viability measured on day 8 by XTT assay in presence of menadione; assay type: functional, organism-based; conditions: 192 h
Method in brief: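 H37Ra log-phase culture grown in M. pheli medium at 37 °C, sonicated, then seeded at about 10^5 cells/mL. Serial dilutions of DMSO-dissolved samples were tested, with isoniazid as positive control, at 37 °C in a CO2 incubator for 8 days. Viability was read by XTT (200 μM, 20 min) then menadione (60 μM, 40 min), OD470. IC50 and IC90 came from dose-response curves.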

THP-1 [8] = assay: Cytotoxicity against human THP1 cells assessed as growth inhibition at IC90 after 72 hrs by MTT assay relative to control; assay type: functional; method in brief: as §1
[9] = test system: Mycolicibacterium smegmatis; assay: Antimycobacterial activity against Mycobacterium smegmatis MC2 155 assessed as inhibition of cell viability at IC90 measured on day 3 by XTT assay in presence of menadione relative to control; assay type: functional, str. MC2 155
HepG2 [10] = assay: Cytotoxicity against human HepG2 cells assessed as growth inhibition at IC90 after 120 hrs by MTT assay relative to control; assay type: functional; method in brief: as §3
Escherichia coli [11] = assay: Antibacterial activity against Escherichia coli DH5[alpha] assessed as growth inhibition at IC90 after 6 hrs relative to control; assay type: functional
MCF7 [12] = assay: Cytotoxicity against human MCF7 cells assessed as growth inhibition at IC90 after 192 hrs by MTT assay relative to control; assay type: functional; method in brief: as §2
[13] = test system: Mycolicibacterium smegmatis; assay: Antimycobacterial activity against Mycobacterium smegmatis MC2 155 assessed as inhibition of cell viability measured on day 3 by XTT assay in presence of menadione; assay type: functional; conditions: str. MC2 155, 72 h
Method in brief: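 M. smegmatis mc2 155 in microplate wells; on day 3, OD470 read as blank, then XTT (200 μM) added, shaken 1 min and held 20 min at 37 °C. Menadione (60 μM) was then added, mixed 1 min and held another 20 min at 37 °C before the final OD470 reading.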

Escherichia coli [14] = assay: Antibacterial activity against Escherichia coli DH5[alpha] assessed as growth inhibition after 6 hrs; assay type: functional
[15] = test system: Mycobacterium tuberculosis; assay: Antimycobacterial activity against Mycobacterium tuberculosis H37Ra assessed as inhibition of cell viability at 100 ug/mL measured on day 8 by XTT assay in presence of menadione; assay type: functional, organism-based
Method in brief: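 M. tuberculosis H37Ra (ATCC 25177) grown aerobically to log phase in M. pheli medium at 37 °C, 150 rpm, then sonicated 2 min. About 10^5 cells/mL, 250 μL per well, exposed to DMSO-dissolved samples at 100 μg/mL and incubated at 37 °C in a CO2 incubator. Day 8 read-out: OD470 blank, XTT 200 μM for 20 min, menadione 60 μM for 40 min, then OD470.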

## CC(=O)O[C@H]1C(=O)[C@@]2(C)[C@H]([C@H](OC(=O)c3ccccc3)[C@]3(O)C[C@H](OC(=O)[C@H](O)[C@@H](NC(=O)c4ccccc4)c4ccccc4)C(C)=C1C3(C)C)[C@]1(OC(C)=O)CO[C@@H]1C[C@@H]2O [PACLITAXEL]
THP-1 [1]
  IC90: 98.6 µg/mL (≈ 115 µM)
MCF7 [2]
  inhibition of growth at 100 µg/mL: 86.7%
MCF7 [3]
  IC90: 107 µg/mL (≈ 125 µM)
THP-1 [4]
  inhibition of growth at 100 µg/mL: 82.5%
HepG2 [5]
  IC90: 78.9 µg/mL (≈ 92.4 µM)
HepG2 [6]
  inhibition of growth at 100 µg/mL: 87.9%

## C[C@@H]1CC[C@H]2C(C)(C)CCC[C@]2(C)[C@@]12CC[C@]1(CO[C@H](O)C1)O2
[7]
  IC50: 5.55 µg/mL
  IC90: 14.9 µg/mL
THP-1 [8]
  growth inhibition (GI): 8.18%
[9]
  inhibition (INH): 47.83%
MCF7 [2]
  inhibition of growth at 100 µg/mL: 42.4%
HepG2 [10]
  growth inhibition (GI): 6.92%
Escherichia coli [11]
  growth inhibition (GI): 23.15%
MCF7 [12]
  growth inhibition (GI): 28.98%
THP-1 [4]
  inhibition of growth at 100 µg/mL: 21.7%
HepG2 [6]
  inhibition of growth at 100 µg/mL: 14.4%

## CO[C@H]1/C=C/O[C@@]2(C)Oc3c(C)c(O)c4c(O)c(c(/C=N/N5CCN(C)CC5)c(O)c4c3C2=O)NC(=O)/C(C)=C\C=C\[C@H](C)[C@H](O)[C@@H](C)[C@@H](O)[C@@H](C)[C@H](OC(C)=O)[C@@H]1C [RIFAMPIN]
[13]
  IC90: 0.2 µg/mL
Escherichia coli [14]
  IC90: 0.5 µg/mL (≈ 0.608 µM)

## C[C@@H]1CC[C@H]2C(C)(C)CCC[C@]2(C)[C@@]1(O)CC/C(=C/CO)CO
[7]
  IC50: 9.8 µg/mL
THP-1 [8]
  growth inhibition (GI): 9.07%
[9]
  inhibition (INH): 30.57%
MCF7 [2]
  inhibition of growth at 100 µg/mL: 3.54%
HepG2 [10]
  growth inhibition (GI): 21.48%
Escherichia coli [11]
  growth inhibition (GI): 11.47%
MCF7 [12]
  growth inhibition (GI): 3.54%
THP-1 [4]
  inhibition of growth at 100 µg/mL: 9.07%
HepG2 [6]
  inhibition of growth at 100 µg/mL: 21.5%

## NNC(=O)c1ccncc1 [ISONIAZID]
[7]
  IC90: 0.055 µg/mL

## C=C[C@](C)(O)CC[C@@H]1[C@@]2(C)CCCC(C)(C)[C@H]2CC[C@@]1(C)O
[7]
  IC50: 5.95 µg/mL
THP-1 [4]
  inhibition of growth at 100 µg/mL: 96.4%

## COc1cc(O)c2c(=O)cc(-c3ccc(O)c(OC)c3)oc2c1
[15]
  inhibition: inactive
